Source: ChEMBL document CHEMBL1123645, “Phenylephrine derivatives as leukotriene D4 antagonists” (J Med Chem, 1987)
Blank lines part the entries; values can stand above or below the molecule they belong to. Activity calls are given as the source filed them. The rule behind the calls is not given here.

What was measured:
Cavia porcellus [1] = test: Antagonist activity was determined by the ability to inhibit of ovalbumin induced bronchospasm when administered per orally; type: functional; conditions: po
In short: (§1)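 Guinea pig bronchoconstriction induced by LTD4 or by ovalbumin. Antagonist was dosed orally to awake animals 120 min before the agonist, which is 95 min before anesthetic. […] Single-dose lines give percent inhibition at the stated oral dose.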

Cavia porcellus [2] = test: Relative inhibitory potency against ovalbumin induced bronchospasm when administered per orally; type: functional
Cavia porcellus [3] = test: Inhibition of Ovalbumin (OA) induced bronchospasm in the guinea pig when administered perorally (50 mg/kg); type: functional; in short: as §1
Cavia porcellus [4] = test: Relative inhibitory potency against LTD4 (leukotriene D4) induced bronchospasm when administered intraduodenally; type: functional
Cavia porcellus [5] = test: Relative inhibitory potency against ovalbumin induced bronchospasm when administered intraduodenally; type: functional
Cavia porcellus [6] = species on record: Cavia porcellus; test: Antagonist activity towards LTD4-induced contraction of isolated guinea pig; type: functional
In short: (§2)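 Guinea pig tracheal spirals stretched to near-optimal length and equilibrated 1.5 h, washed every 15 min. Indomethacin (5 μM) was present in all tissues. Cumulative LTD4 dose-response curves were recorded isometrically via force transducers. Paired proximal/distal strips from one animal got solvent control or drug. Values are negative log, mean ± SEM, and were compared by Student's t test.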

Cavia porcellus [7] = test: Antagonist activity was determined by the ability to inhibit of LTD4 (leukotriene D4) induced bronchospasm when administered per orally; type: functional; conditions: po; in short: as §1
Cavia porcellus [8] = test: Antagonist activity was determined by the ability to inhibit of LTD4 (leukotriene D4) induced bronchospasm when administered intraduodenally; type: functional; conditions: intraduodenal
In short: (§3)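 Guinea pig bronchoconstriction induced by LTD4 or by ovalbumin. Antagonist was given intraduodenally 10 min before the agonist. […] Single-dose lines give percent inhibition at the stated id dose.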

Cavia porcellus [9] = test: Antagonist activity was determined by the ability to inhibit of ovalbumin induced bronchospasm when administered intraduodenally; type: functional; conditions: intraduodenal; in short: as §3
Cavia porcellus [10] = species on record: Cavia porcellus; test: relative potency antagonist on LTD4-induced contraction of isolated guinea pig trachea; type: functional; in short: as §2
[11] = target: Cysteinyl leukotriene receptor (Homo sapiens) (UniProt Q9Y271+Q9NS75); test: Inhibition of Ovalbumin (OA) induced bronchospasm in the guinea pig when administered intraduodenally (50 mg/kg); type: functional, organism-based; conditions: Cavia porcellus; target entry is the homologue from another species; in short: as §3
Cavia porcellus [12] = test: Relative inhibitory potency against LTD4 (leukotriene D4) induced bronchospasm when administered per orally; type: functional
Cavia porcellus [13] = test: Inhibition of LTD4 (leukotriene) induced bronchospasm in the guinea pig when administered intraduodenally (50 mg/kg); Not active; type: functional, organism-based; in short: as §3
Cavia porcellus [14] = test: Antagonist activity was determined by the ability to inhibit of ovalbumin induced bronchospasm when administered intraduodenally with respect to REV-5901 compound; type: functional; conditions: intraduodenal; in short: as §3
Cavia porcellus [15] = test: Antagonist activity was determined by the ability to inhibit of ovalbumin induced bronchospasm when administered perorally with respect to REV-5901 compound; type: functional; conditions: po; in short: as §1
Cavia porcellus [16] = test: Relative inhibitory potency against ovalbumin induced bronchospasm when administered perorally with respect to LY-171,883 compound
Cavia porcellus [17] = test: Antagonist activity was determined by the ability to inhibit of LTD4 (leukotriene D4) induced bronchospasm when administered intraduodenally with respect to REV-5901 compound; type: functional; conditions: intraduodenal; in short: as §3
Cavia porcellus [18] = test: Relative inhibitory potency against LTD4 (leukotriene D4) induced bronchospasm when administered intraduodenally with respect to REV-5901 compound; type: functional
Cavia porcellus [19] = test: Antagonist activity was determined by the ability to inhibit of LTD4 (leukotriene D4) induced bronchospasm when administered perorally with respect to REV-5901 compound; type: functional; conditions: po; in short: as §1
Cavia porcellus [20] = test: Relative inhibitory potency against LTD4 (leukotriene D4) induced bronchospasm when administered perorally with respect to REV-5901 compound; type: functional
Cavia porcellus [21] = test: Inhibition of Ovalbumin (OA) induced bronchospasm in the guinea pig when administered intraduodenally at 25 mg/kg; type: functional; conditions: route intraduodenal; in short: as §3
Cavia porcellus [22] = test: Inhibition of LTD4 (leukotriene) induced bronchospasm in the guinea pig when administered intraduodenally (50 mg/kg)
Cavia porcellus [23] = test: Inhibition of LTD4 (leukotriene) induced bronchospasm in the guinea pig when administered intraduodenally at 25 mg/kg
Cavia porcellus [24] = test: Inhibition of LTD4 (leukotriene) induced bronchospasm in the guinea pig when administered perorally (50 mg/kg)
Cavia porcellus [25] = test: as above; remark: listed apart in the source
Cavia porcellus [26] = test: Inhibition of Ovalbumin (OA) induced bronchospasm in the guinea pig when administered intraduodenally (50 mg/kg); NA means not active; type: functional, organism-based; in short: as §3
Cavia porcellus [27] = test: Inhibition of LTD4 (leukotriene) induced bronchospasm in the guinea pig when administered perorally at 25 mg/kg; NA means not active; type: functional, organism-based; design: dose 25 mg/kg; in short: as §1

Sequence of Cysteinyl leukotriene receptor (Homo sapiens) (Q9NS75 whole entry, looked up): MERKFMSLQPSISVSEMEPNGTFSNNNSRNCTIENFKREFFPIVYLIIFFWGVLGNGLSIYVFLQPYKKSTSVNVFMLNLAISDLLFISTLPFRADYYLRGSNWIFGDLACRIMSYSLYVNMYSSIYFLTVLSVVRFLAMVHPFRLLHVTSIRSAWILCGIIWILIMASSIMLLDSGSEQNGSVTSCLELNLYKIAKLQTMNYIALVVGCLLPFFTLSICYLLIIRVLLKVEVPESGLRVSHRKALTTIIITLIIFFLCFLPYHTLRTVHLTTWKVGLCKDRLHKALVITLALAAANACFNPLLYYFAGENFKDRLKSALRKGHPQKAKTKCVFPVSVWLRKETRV
Sequence of Cysteinyl leukotriene receptor (Homo sapiens) (Q9Y271 whole entry, looked up): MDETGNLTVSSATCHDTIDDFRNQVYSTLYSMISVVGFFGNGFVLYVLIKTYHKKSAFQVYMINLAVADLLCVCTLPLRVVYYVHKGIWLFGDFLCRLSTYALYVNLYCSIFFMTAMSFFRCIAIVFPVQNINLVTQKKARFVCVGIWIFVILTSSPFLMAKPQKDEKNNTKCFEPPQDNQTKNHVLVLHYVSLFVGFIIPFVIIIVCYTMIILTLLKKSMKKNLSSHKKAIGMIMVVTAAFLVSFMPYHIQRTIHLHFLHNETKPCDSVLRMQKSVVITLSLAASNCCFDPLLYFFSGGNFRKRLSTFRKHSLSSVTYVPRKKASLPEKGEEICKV

Compound: CCN(CC)C(=O)N(C)C[C@H](O)c1cccc(OCc2ccc3ccccc3n2)c1
ED50 (Cavia porcellus [1]): 55 mg/kg | Potency (Cavia porcellus [2]): 1.4 | Inhibition (Cavia porcellus [3]): 25% | Potency (Cavia porcellus [4]): 1.5 | Potency (Cavia porcellus [5]): 1.1 | pkB (Cavia porcellus [6]): 5.22 | ED50 (Cavia porcellus [7]): 56 mg/kg | ED50 (Cavia porcellus [8]): 9 mg/kg | ED50 (Cavia porcellus [9]): 20 mg/kg | Potency (Cavia porcellus [10]): 23 | inhibition [11]: 75% | Potency (Cavia porcellus [12]): 1.8

Compound: CN1CC(c2cccc(OCc3ccc4ccccc4n3)c2)OC1=S (stereo unspecified)
inhibition (Cavia porcellus [13]): inactive

Compound: CCCCCC(O)c1cccc(OCc2ccc3ccccc3n2)c1 (stereo unspecified) [REV-5901]
ED50 (Cavia porcellus [14]): 47 mg/kg | ED50 (Cavia porcellus [15]): 87 mg/kg | Potency (Cavia porcellus [16]): 2.3 | ED50 (Cavia porcellus [17]): 51 mg/kg | pkb (Cavia porcellus [6]): 5.64 | Potency (Cavia porcellus [18]): 8.5 | ED50 (Cavia porcellus [19]): 52 mg/kg | Potency (Cavia porcellus [10]): 8 | Potency (Cavia porcellus [20]): 1.6

Compound: COC(=O)C1CCCN1C(=O)N(C)C[C@H](O)c1cccc(OCc2ccc3ccccc3n2)c1 (stereo partly specified)
inhibition (Cavia porcellus [22]): 71% | inhibition [11]: 23%

Compound: C#CCN(C)C[C@H](O)c1cccc(OCc2ccc3ccccc3n2)c1
inhibition (Cavia porcellus [23]): 41%

Compound: O=C1OC(c2cccc(OCc3ccc4ccccc4n3)c2)CN1Cc1ccc2ccccc2n1 (stereo unspecified)
inhibition (Cavia porcellus [22]): 31% | inhibition [11]: 50%

Compound: c1cc(OCc2ccc3ccccc3n2)cc(C2CN=C(c3cccs3)O2)c1 (stereo unspecified)
inhibition (Cavia porcellus [22]): 41%

Compound: O=C(NCC(O)c1cccc(OCc2ccc3ccccc3n2)c1)c1ccccn1 (stereo unspecified)
inhibition (Cavia porcellus [23]): 20%

Compound: NCC(O)c1cccc(OCc2ccc3ccccc3n2)c1 (stereo unspecified)
inhibition (Cavia porcellus [22]): 23%

Compound: O=C1NCC(c2cccc(OCc3ccc4ccccc4n3)c2)O1 (stereo unspecified)
inhibition (Cavia porcellus [23]): 66%

Continued, in another order:

inhibition (Cavia porcellus [22]): 65%
Compound: CN1CC(c2cccc(OCc3nc4ccccc4n3C)c2)OC1=O (stereo unspecified)
inhibition in vivo at 25 mg/kg (Cavia porcellus [21]): 68%

inhibition (Cavia porcellus [23]): 77% | inhibition (Cavia porcellus [24]): inactive
Compound: c1cc(OCc2ccc3ccccc3n2)cc(C2CN=C(c3ccncc3)O2)c1 (stereo unspecified)

inhibition (Cavia porcellus [25]): 15% | inhibition (Cavia porcellus [22]): 93% | inhibition (Cavia porcellus [24]): 15%
Compound: CN(C)C(=O)N(C)C[C@H](O)c1cccc(OCc2ccc3ccccc3n2)c1

inhibition (Cavia porcellus [22]): 59% | inhibition [11]: 36%
Compound: CCN(CC)C(=O)N(C)C[C@H](O)c1cccc(OCc2nc3ccccc3s2)c1
Inhibition (Cavia porcellus [3]): 41%

inhibition (Cavia porcellus [25]): 33% | inhibition (Cavia porcellus [22]): 56%
Compound: CN(C)S(=O)(=O)N(C)C[C@H](O)c1cccc(OCc2ccc3ccccc3n2)c1
inhibition (Cavia porcellus [26]): inactive

inhibition (Cavia porcellus [22]): 71% | inhibition [11]: 20%
Compound: CCOC(=O)N(C)C[C@H](O)c1cccc(OCc2ccc3ccccc3n2)c1

inhibition (Cavia porcellus [23]): 86% | inhibition (Cavia porcellus [24]): inactive
Compound: c1cncc(C2=NCC(c3cccc(OCc4ccc5ccccc5n4)c3)O2)c1 (stereo unspecified)
inhibition (Cavia porcellus [27]): inactive

inhibition (Cavia porcellus [22]): 26%
Compound: CCN(CC)C(=O)N(C)CC(=O)c1cccc(OCc2ccc3ccccc3n2)c1

inhibition (Cavia porcellus [22]): 21%
Compound: CN(C[C@H](O)c1cccc(OCc2ccc3ccccc3n2)c1)C(=O)N(c1ccccc1)c1ccccc1
